Assay [1] addresses T1, Mitogen-activated protein kinase kinase kinase kinase 5 (Homo sapiens, UniProt Q9Y4K4). Description: Binding affinity to wild-type human partial length MAP4K5 (M1 to P297 residues) expressed in bacterial expression system assessed as residual binding level at 100 nM by Kinomescan method relative to control.
Target sequence in this assay (Q9Y4K4 whole entry, looked up, the tested form may be a part): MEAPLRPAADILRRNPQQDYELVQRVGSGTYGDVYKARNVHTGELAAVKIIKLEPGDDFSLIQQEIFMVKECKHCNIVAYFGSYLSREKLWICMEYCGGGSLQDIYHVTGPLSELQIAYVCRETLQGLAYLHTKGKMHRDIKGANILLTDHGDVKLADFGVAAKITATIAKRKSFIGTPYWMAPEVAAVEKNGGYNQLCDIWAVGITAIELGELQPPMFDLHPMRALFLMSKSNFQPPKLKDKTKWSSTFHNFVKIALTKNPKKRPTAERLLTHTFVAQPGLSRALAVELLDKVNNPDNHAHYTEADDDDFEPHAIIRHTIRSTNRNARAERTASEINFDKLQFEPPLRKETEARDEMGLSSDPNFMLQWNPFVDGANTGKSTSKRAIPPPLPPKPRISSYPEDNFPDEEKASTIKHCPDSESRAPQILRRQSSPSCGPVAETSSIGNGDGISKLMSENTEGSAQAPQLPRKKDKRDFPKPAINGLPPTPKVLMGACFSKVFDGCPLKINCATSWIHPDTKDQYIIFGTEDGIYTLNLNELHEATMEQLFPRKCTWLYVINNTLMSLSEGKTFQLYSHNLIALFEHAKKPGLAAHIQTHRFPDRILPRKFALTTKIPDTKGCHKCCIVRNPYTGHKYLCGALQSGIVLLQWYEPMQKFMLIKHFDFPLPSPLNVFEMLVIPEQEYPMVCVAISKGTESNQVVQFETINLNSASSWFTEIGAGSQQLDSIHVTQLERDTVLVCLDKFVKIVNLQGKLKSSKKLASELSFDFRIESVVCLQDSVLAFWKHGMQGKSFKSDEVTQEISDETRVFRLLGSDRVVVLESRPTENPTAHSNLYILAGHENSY
Assay [2] deals with T2, Dual specificity mitogen-activated protein kinase kinase 7 (Homo sapiens) (UniProt O14733).
T2 sequence (whole entry): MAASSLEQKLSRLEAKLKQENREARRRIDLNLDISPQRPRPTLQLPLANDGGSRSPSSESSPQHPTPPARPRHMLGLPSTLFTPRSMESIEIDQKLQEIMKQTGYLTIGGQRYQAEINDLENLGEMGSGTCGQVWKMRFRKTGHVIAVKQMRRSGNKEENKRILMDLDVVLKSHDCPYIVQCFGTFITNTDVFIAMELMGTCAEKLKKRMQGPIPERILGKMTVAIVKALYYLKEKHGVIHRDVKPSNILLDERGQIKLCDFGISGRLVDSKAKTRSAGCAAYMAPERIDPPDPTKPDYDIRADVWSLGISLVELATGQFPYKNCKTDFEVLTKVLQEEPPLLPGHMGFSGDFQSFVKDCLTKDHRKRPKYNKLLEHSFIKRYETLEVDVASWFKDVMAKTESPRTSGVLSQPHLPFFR
Description: Binding affinity to wild-type human full length MKK7 (M1 to R419 residues) expressed in mammalian expression system assessed as residual binding level at 100 nM by Kinomescan method relative to control.

Assay [3] concerns the target T3, Mitogen-activated protein kinase kinase kinase 20 (Homo sapiens, UniProt Q9NYL2). Description: Binding affinity to wild-type human partial length ZAK (M1 to L331 residues) expressed in bacterial expression system assessed as residual binding level at 100 nM by Kinomescan method relative to control.
Target sequence in this assay (Q9NYL2 2-800 limits assumed): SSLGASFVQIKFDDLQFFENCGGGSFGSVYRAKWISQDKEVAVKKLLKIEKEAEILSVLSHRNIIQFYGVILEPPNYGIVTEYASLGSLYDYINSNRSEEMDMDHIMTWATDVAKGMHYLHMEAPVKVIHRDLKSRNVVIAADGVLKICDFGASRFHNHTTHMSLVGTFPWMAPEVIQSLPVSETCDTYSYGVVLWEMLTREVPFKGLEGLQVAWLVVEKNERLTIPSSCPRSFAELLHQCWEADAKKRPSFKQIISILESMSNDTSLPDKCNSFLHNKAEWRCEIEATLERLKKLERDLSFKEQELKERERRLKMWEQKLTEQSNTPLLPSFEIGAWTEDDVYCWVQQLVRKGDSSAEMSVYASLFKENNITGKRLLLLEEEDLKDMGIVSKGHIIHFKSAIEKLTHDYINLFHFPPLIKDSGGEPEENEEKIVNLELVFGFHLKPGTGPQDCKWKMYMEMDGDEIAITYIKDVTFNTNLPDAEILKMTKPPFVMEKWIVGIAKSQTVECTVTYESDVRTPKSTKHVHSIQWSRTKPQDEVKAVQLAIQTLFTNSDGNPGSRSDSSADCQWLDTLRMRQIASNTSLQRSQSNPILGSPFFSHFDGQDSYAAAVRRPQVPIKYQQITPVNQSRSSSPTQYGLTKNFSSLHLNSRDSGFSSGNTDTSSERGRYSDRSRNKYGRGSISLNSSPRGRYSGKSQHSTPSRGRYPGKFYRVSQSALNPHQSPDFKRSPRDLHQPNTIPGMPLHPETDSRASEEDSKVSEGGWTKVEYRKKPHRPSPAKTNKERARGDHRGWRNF
Assay [4] addresses T4, Dual specificity mitogen-activated protein kinase kinase 4 (Homo sapiens, UniProt P45985).
T4 sequence (P45985 whole entry): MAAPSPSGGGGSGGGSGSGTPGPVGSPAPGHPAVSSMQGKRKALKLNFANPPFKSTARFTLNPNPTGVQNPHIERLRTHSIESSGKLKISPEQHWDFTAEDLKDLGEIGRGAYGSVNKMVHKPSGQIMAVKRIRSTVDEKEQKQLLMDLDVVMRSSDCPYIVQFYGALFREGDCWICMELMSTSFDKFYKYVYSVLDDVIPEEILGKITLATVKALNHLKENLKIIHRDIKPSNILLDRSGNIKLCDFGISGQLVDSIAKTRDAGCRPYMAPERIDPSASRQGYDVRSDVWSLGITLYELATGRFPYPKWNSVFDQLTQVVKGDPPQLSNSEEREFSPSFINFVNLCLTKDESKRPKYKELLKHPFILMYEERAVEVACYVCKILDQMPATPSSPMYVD
Description: Inhibition of MKK4 (unknown origin) by PanQinase assay.

The target of assay [5] is Serine/threonine-protein kinase B-raf (Homo sapiens, UniProt P15056). Description: Binding affinity to wild-type human partial length BRAF (S429 to E741 residues) expressed in mammalian expression system by Kinomescan method.
For assay [6], the target named is Mitogen-activated protein kinase 8 (Homo sapiens, UniProt P45983). Description: Binding affinity to wild-type human full length JNK1 (M1 to Q384 residues) expressed in mammalian expression system by Kinomescan method.
Assay [7] addresses T1, Mitogen-activated protein kinase kinase kinase kinase 5. Description: Binding affinity to wild-type human partial length MAP4K5 (M1 to P297 residues) expressed in bacterial expression system by Kinomescan method. Put shortly:
(§1)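 Dissociation constants (Kd, nM) were determined by KINOMEscan competition-binding assay, in duplicate.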
Target sequence in this assay (Q9Y4K4 whole entry, the tested form may be a part): as the sequence (Q9Y4K4 whole entry, looked up, the tested form may be a part) above

In assay [8] the target is T5, Dual specificity mitogen-activated protein kinase kinase 7 (Homo sapiens, UniProt O14733).
T5 sequence (O14733 whole entry): T2 sequence (whole entry)
Description: Binding affinity to wild-type human full length MKK7 (M1 to R419 residues) expressed in mammalian expression system by Kinomescan method. Put shortly: as §1

The target of assay [9] is T3, Mitogen-activated protein kinase kinase kinase 20. Description: Binding affinity to wild-type human partial length ZAK (M1 to L331 residues) expressed in bacterial expression system by Kinomescan method. Put shortly:
as §1
Target sequence in this assay (Q9NYL2 whole entry, the tested form may be a part): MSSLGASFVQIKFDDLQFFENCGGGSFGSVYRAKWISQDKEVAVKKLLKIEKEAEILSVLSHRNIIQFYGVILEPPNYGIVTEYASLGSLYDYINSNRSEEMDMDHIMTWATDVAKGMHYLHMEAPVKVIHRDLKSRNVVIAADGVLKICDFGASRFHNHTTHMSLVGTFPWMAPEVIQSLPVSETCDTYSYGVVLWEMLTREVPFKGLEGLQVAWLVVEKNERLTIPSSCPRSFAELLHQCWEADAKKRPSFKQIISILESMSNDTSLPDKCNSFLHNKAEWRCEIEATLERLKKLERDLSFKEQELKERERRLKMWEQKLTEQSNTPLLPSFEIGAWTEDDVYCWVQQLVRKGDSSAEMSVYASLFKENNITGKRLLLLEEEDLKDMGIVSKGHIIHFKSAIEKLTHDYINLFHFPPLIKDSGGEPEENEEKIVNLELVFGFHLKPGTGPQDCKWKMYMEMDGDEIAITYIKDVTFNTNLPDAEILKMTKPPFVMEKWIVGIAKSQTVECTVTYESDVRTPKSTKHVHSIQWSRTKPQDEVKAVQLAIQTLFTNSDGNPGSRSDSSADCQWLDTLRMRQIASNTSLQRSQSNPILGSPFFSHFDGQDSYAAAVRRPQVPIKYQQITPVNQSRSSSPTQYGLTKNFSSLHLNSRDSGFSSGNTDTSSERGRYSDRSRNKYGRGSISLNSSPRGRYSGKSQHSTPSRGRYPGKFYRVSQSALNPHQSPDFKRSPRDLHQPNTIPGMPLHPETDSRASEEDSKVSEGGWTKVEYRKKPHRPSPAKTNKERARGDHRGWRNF

What is called IC50 is the concentration at which inhibition is half-maximal. Low values mean greater potency in that assay, high ones weaker potency in that assay. One may read the Kd as a measure of binding affinity in units of concentration. A lower Kd goes with tighter binding.

Chain of Mitogen-activated protein kinase 8 (P45983 whole entry, the tested form may be a part): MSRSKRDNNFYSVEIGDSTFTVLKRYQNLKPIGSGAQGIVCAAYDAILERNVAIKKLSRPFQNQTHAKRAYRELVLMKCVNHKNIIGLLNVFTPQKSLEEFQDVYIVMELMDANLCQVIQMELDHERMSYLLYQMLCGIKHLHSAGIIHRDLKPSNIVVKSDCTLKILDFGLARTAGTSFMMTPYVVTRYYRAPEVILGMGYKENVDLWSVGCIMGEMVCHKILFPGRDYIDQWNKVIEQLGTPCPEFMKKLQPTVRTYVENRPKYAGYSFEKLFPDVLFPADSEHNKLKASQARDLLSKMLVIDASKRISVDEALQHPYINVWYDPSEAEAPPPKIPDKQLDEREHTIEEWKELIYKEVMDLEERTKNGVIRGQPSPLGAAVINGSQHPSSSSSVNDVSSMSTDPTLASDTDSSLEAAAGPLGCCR
Chain of Serine/threonine-protein kinase B-raf (P15056 whole entry, the tested form may be a part): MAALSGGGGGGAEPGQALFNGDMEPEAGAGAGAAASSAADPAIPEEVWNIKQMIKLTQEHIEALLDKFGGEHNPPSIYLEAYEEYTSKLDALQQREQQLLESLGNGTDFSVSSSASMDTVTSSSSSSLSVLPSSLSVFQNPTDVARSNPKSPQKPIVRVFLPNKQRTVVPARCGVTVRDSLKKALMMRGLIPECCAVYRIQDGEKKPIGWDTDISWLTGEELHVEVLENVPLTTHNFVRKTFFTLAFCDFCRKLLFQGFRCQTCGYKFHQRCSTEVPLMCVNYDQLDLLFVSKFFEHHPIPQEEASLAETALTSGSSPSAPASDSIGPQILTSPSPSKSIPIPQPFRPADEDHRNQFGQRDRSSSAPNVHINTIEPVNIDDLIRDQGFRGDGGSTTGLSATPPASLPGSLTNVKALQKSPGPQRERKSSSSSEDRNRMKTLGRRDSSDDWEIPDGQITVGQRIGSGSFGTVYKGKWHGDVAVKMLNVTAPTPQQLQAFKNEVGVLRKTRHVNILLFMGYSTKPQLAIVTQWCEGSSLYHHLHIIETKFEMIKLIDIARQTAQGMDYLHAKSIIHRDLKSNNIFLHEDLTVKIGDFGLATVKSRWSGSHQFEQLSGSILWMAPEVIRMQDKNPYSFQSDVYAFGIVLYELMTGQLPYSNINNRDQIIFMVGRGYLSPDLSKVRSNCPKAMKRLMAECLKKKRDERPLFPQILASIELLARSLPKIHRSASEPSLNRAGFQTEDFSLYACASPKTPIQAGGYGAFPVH

Consider `CCCS(=O)(=O)Nc1ccc(F)c(C(=O)c2n[nH]c3ncc(-c4ccc(S(N)(=O)=O)cc4)cc23)c1F`, for which the Activity in assay [1] was 100%; in assay [2], 98%; in [3] it was 91%. In assay [4], half-maximal inhibition (IC50) was put at 0.089 µM.

Take `Nc1ccc(-c2cnc3[nH]nc(C(=O)c4c(F)ccc(NS(=O)(=O)Cc5ccccc5)c4F)c3c2)cc1`: the Activity in [1] stood at 1.4%; in assay [2], 100%; in assay [3], 1.8%. For the same compound, the Kd in assay [5] came out at 0.61 µM; in assay [6], 0.14 µM; in assay [7], 0.0058 µM; in [8], 5 µM; in assay [9], 0.0095 µM.

Turning to `CCCS(=O)(=O)Nc1ccc(F)c(C(=O)c2n[nH]c3ncc(-c4ccc(S(=O)(=O)NC(C)=O)cc4)cc23)c1F`, the Activity in assay [1] was 67%; in assay [2], 71%; in [3] it was 38%. For the same compound, the IC50 in assay [4] amounted to 0.029 µM.

For `CS(=O)(=O)Nc1ccc(F)c(C(=O)c2n[nH]c3ncc(-c4ccc(S(N)(=O)=O)cc4)cc23)c1F`, the Activity in assay [1] was determined as 99%; in assay [2], 99%; in [3], 100%.

On to `CCCS(=O)(=O)Nc1ccc(F)c(C(=O)c2n[nH]c3ncc(-c4ccccc4O)cc23)c1F`, for which the values for the Activity in assay [1], in [2] and in [3] were 39%, 100% and 9.7%, respectively.

Turning to `CCCS(=O)(=O)Nc1ccc(F)c(C(=O)c2n[nH]c3ncc(-c4cccc(C)c4)cc23)c1F`, the results for the Activity in assay [1], in assay [2] and in assay [3] were 18%, 100% and 5.5%, respectively.

The values above are taken from ChEMBL document CHEMBL4811244, “Design and synthesis of 1H-pyrazolo[3,4-b]pyridines targeting mitogen-activated protein kinase kinase 4 (MKK4) - A promising target for liver regeneration” (Eur J Med Chem, 2021).
